Screens as filed in PubChem.
M1 antagonist: antagonists of rat M1 muscarinic receptor; Muscarinic acetylcholine receptor M1 (Rattus norvegicus), P08482; CHO-M1 cells, Fluo-4 calcium, ACh EC80 antagonist mode; active compounds read low; B-score at 10 µM; actives 3.4% (n = 64,000);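 active = calcium fluorescence response, raw or row-and-column corrected B-score, differing from the plate sample mean either way at a set confidence level, mostly lower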
Target sequence (P08482 whole entry, looked up): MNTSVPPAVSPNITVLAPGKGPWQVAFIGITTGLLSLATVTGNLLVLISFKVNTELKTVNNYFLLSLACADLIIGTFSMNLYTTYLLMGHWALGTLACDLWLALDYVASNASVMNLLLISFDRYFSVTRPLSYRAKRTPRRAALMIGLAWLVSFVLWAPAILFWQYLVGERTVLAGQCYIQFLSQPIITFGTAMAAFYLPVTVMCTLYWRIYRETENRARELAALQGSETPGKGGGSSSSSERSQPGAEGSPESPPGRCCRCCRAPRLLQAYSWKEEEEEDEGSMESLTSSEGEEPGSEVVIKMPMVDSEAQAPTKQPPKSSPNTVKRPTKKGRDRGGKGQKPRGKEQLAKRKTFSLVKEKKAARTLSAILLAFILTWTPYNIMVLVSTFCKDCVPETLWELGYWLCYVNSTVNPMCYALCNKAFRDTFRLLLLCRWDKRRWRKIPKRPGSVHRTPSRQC
SF-1 act: activators of human SF-1, primary screen, cell-based, CHO-K1, Gal4-SF-1 LBD, luciferase luminescence | actives 1.9% (n = 65,000) | CHO-K1 Gal4-SF-1 LBD luciferase reporter; % increase over DMSO SF-1-specific signal | activation, % at 10 µM;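 active = activation above the mean activation of all tested compounds plus 3 SD, cut at about 50% in these data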
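Assay system: CHO-K1 cells co-transfected with Gal4 DBD–human SF-1 LBD, 5xGal4 luciferase reporter; doses: 10 µM only; incubation: 20 h compound exposure at 37 °C after 1 h cell settling; signal: luciferase light emission; evaluation: percent activation versus DMSO; repeats: one test per compound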
D1 mod: D1 CRE-luciferase signal change, two-sided – cell-based, HEK293 D1, dopamine EC30, D1 allosteric modulator project, primary screen; dopamine EC30 potentiation; actives deviate in either direction; B-score at 10 µM; actives 5.9% (n = 58,000); AID 641, 2007;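 active = luminescence count or its row- and column-corrected plate score outside the 99.7% band of the plate's sample wells, on either side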
RORa activator: activators of orphan receptor RORA, primary screen, cell-based, luminescence. activation, % at 10 µM. Nuclear receptor ROR-alpha (Homo sapiens), P35398. actives 1.5% (n = 65,000). AID 560, 2006. CHO-K1 Gal4-RORA LBD luciferase reporter; percent increase over mock-subtracted basal signal;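 active = activation above the mean of all tested compounds plus 3 SD, cut at about 49% in these data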;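 note: 0% = DMSO-treated RORA cells and 100% = added signal equal to DMSO minus mock-transfected cells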
M1 ag: M1 muscarinic receptor agonists, primary screen, CHO-M1 cells, Fluo-4 calcium, agonist mode; Muscarinic acetylcholine receptor M1; B-score at 10 µM; Fluo-4 calcium fluorescence; active compounds read high; actives 3% (n = 64,000);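 active = fluorescence rise, raw or as B-score row- and column-corrected plate score, outside the 99.7% band of its plate's samples, either direction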
mHtt clearance: clearance of mutant huntingtin inclusions, primary screen, imaging, HeLa Exon1htt(103Q)mCFP, confocal imaging | aggregate imaging; zero = plate's median compound well | inhibition, % at 1.5 µM | actives 0.42% (n = 47,000);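 active = inhibition of aggregate fluorescence above about 70%, also judged a hit by eye on the cell image, limit read from the data, passing the limit was not always enough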;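 note: cells exposed to compound for three days before fixation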
D1 mod confirm: D1 receptor positive allosteric modulators, retest, confirmation, cell-based, HEK293 D1, CRE-luciferase, duplicate | shares compounds with D1 mod | actives 88% (n = 2,200) | AID 642, 2007 | dopamine EC30 potentiation; active compounds read high | luminescence at 10 µM;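 active = luminescence in either of two replicates above the same-plate mean plus 3 SD of the low-dose dopamine control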
D1 no dopamine: D1 receptor agonism without dopamine, confirmation, mechanism study for D1 allosteric modulator project, cell-based, HEK293 D1, CRE-luciferase, secondary assay 1; shares compounds with D1 mod; luminescence, no dopamine; active compounds read high; luminescence at 10 µM; actives 0.8% (n = 1,900); AID 646, 2007; in the data active = luminescence above about 3900
Isoprot counter: isoproterenol response counter-screen activity for D1 modulators | shares compounds with D1 mod | HEK293 D1 CRE-luciferase, isoproterenol EC30 counter-screen | calls only at 10 µM | actives 63% (n = 2,200);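 active = luminescence in either replicate above plate mean of wells with a partly effective reference agonist dose plus 3 SD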;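 note: isoproterenol raises cAMP through native beta-adrenoceptor Gs so signal bypasses D1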
* hit, by the source's call; i = inactive; · = no result shown; + = active, no number. Only some compounds are listed: those with a hit (about 11% of all), similar ones and a draw of the others.

SMILES	M1 antagonist	SF-1 act	D1 mod	RORa activator	M1 ag	mHtt clearance	D1 mod confirm	D1 no dopamine	Isoprot counter
Cc1ccc(-n2c(SCC(=O)OC(C)C)nnc2-c2cnccn2)cc1	0.622	-6.5	4.6*	3.2	0.196	-30.4	8068*	1636	i
Cc1c(NC(=O)CN2C(=O)c3ccccc3C2=O)c(=O)n(-c2ccccc2)n1C	0.293	-3.4	3.73*	6.6	-1.45	·	4240	1472	i
C#CC1CN(Cc2ccccc2)CC(C#C)N1C (stereo unspecified)	0.308	-7.5	-0.154	-27.8	0.0754	2.0	·	·	·
N#Cc1c(N)n(C2CCCCC2)c2nc3ccccc3nc12	0.5	-2.7	3.31*	37.5	-0.115	8.1	10836*	1704	+
COc1ccc(Cc2nnc(NC(=O)Cc3cccs3)s2)cc1OC	0.507	3.3	17.4*	5.2	-0.615	·	27116*	1544	+
c1ccc(-c2nc(-c3ccccn3)no2)cc1	·	·	·	·	·	-29.1	·	·	·
CSc1nc2oc3c(c2c2nncn12)CC(C)(C)SC3	-0.0124	-7.5	5.71*	-9.2	0.0295	-52.6	9128*	1480	i
CNCc1cc2ccc(C)cc2[nH]c1=O	-0.702	-4.1	0.227	-7.3	0.0779	-29.9	·	·	·
CC(C)Cn1c(SCC#N)nc2ccccc2c1=O	·	-1.0	8.59*	-3.6	·	·	15244*	1668	+
Cc1noc(C)c1CSc1ccc2ccccc2n1	1.3	8.5	0.0529	-28.0	-0.392	8.6	·	·	·
C=CCn1c(N)cc(=O)nc1SC(C)C(=O)Nc1cccc2ccccc12 (stereo unspecified)	·	·	·	·	·	-35.5	·	·	·
O=C(c1nc2nc(-c3ccc(Cl)cc3)cc(C(F)(F)F)n2n1)N1CCOCC1	0.509	-1.5	2.93*	-18.3	1.33	-80.8	8024*	1772	+
Cc1cc[n+](-c2nc([O-])n(-c3ccccc3)c2C=O)cc1	·	·	·	·	·	9.7	·	·	·
Fc1ccc(CSc2nncn2NCc2ccc3c(c2)OCO3)cc1	0.608	14.1	-0.00527	14.2	-0.746	·	·	·	·
N#Cc1c2n(c3c(=O)n(Cc4ccccc4Cl)cnc13)CCCC2	0.11	4.7	3.38*	4.7	0.271	·	9264*	1636	+
C=CCC(C#Cc1ccccc1)[N+](C)(C)CC=C (stereo unspecified)	·	·	·	·	·	-142.3	·	·	·
Cc1nc2ccc(NC(=O)N3CCCCC3)cc2nc1C	·	·	·	·	·	15.7	·	·	·
O=C(c1ccccc1)c1nc[nH]c1C(=O)Nc1ccccn1	-0.417	0.3	4.58*	0.6	0.644	-53.2	9124*	2104	i
CC(C#N)On1c(SC(C)C#N)nc2ccccc2c1=O (stereo unspecified)	0.366	-1.1	4.18*	14.4	0.3	·	11488*	·	i
Cc1cccc(-c2c3c(=O)n(C)c(=O)n(C)c3cn2-c2ccc(O)cc2)c1	-0.0817	-1.8	4.15	14.1	0.229	63.1	·	·	·
CCn1c(SCC(=O)NCCOC)nc2sc(C)c(C)c2c1=O	0.192	1.3	0.83	10.5	-0.505	·	·	·	·
COC(=O)C(C)Sc1nc2c(c(=O)[nH]c(=O)n2C)n1CCC(C)C (stereo unspecified)	0.3	-4.3	9.94*	20.0	-0.172	·	21460*	1708	+
